Experimental data: ChEMBL document CHEMBL4368917, “Synthesis and Evaluation of a QS-17/18-Based Vaccine Adjuvant” (J Med Chem, 2019)
Calls of active or inactive are those of the source. The rule behind the calls is not given here.

Key:
Mus musculus [1] = test: Potentiation of serum IgG/recombinant Porphyromonas gingivalis HagB induced immune response n BALB/c mouse at 100 ug, sc immunized on day 14 and 28 measured week 4 and 6 post immunization by ELISA; assay type: functional, organism-based
Method in brief: (§1)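 Mice from Frederick Cancer Research were immunized with rHagB plus adjuvant (100 or 50 μg; adjuvant given at 1.0 mg/mL as solution or suspension with antigen). Retro-orbital blood was collected before and after immunization, and serum was stored at −20 °C. ELISA plates were coated with rHagB (1 μg/mL) in borate buffered saline pH 8.2; serial two-fold serum dilutions were run in duplicate.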

Mus musculus [2] = test: Potentiation of recombinant Porphyromonas gingivalis HagB induced Th1/Th2 immune response in BALB/c mouse assessed as increase in IgG2a levels at 50 ug, sc measured at week 4 and 6 by ELISA; assay type: functional, organism-based; method in brief: as §1
Mus musculus [3] = test: Potentiation of recombinant Porphyromonas gingivalis HagB induced Th1/Th2 immune response in BALB/c mouse assessed as increase in IgG1 levels at 50 ug, sc measured at week 4 and 6 by ELISA; assay type: functional, organism-based; method in brief: as §1
Mus musculus [4] = test: Potentiation of recombinant Porphyromonas gingivalis HagB induced Th1/Th2 immune response in BALB/c mouse assessed as increase in IgG2a levels at 100 ug, sc measured at week 4 and 6 by ELISA; assay type: functional, organism-based; method in brief: as §1
Mus musculus [5] = test: Potentiation of recombinant Porphyromonas gingivalis HagB induced Th1/Th2 immune response in BALB/c mouse assessed as increase in IgG1 levels at 100 ug, sc measured at week 4 and 6 by ELISA; assay type: functional, organism-based; method in brief: as §1
Mus musculus [6] = test: Potentiation of serum IgG/recombinant Porphyromonas gingivalis HagB induced-immune response in BALB/c mouse at 100 ug, sc immunized on day 14 and 28 after 42 days by ELISA; assay type: functional, organism-based; method in brief: as §1
[7] = Toxicity in BALB/c mouse assessed as effect on body weight at 50 to 100 ug, sc measured after 41 days; assay type: organism-based; conditions: in vivo, 984 h
Method in brief: (§2)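 Mice were weighed before each immunization and on day 42 after the last immunization. Adjuvant was given with rHagB antigen at 100 μg, or at 50 μg for one group.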

Mus musculus [8] = test: Potentiation of recombinant Porphyromonas gingivalis HagB induced Th1/Th2 immune response in BALB/c mouse assessed as increase in IgG1 levels at 100 ug, sc measured at week 4 by ELISA; assay type: functional, organism-based; method in brief: as §1
[9] = Toxicity in BALB/c mouse assessed as effect on body weight at 100 ug, sc measured after 41 days; assay type: organism-based; conditions: in vivo, 984 h; method in brief: as §2

Q: For `CCCCCCCCCCCCNC(=O)[C@H]1O[C@@H](O[C@H]2CC[C@]3(C)[C@H]4CC=C5[C@@H]6CC(C)(C)CC[C@]6(C(=O)O[C@@H]6O[C@H](C)[C@H](O)[C@H](O)[C@H]6O[C@@H]6O[C@@H](C)[C@H](O[C@@H]7OC[C@@H](O)[C@H](O[C@@H]8OC[C@@H](O)[C@H](O)[C@H]8O)[C@H]7O)[C@@H](O[C@@H]7O[C@H](CO)[C@@H](O)[C@H](O)[C@H]7O)[C@H]6O)[C@H](O)C[C@@]5(C)[C@]4(C)CC[C@H]3[C@]2(C)C=O)[C@H](O[C@@H]2O[C@H](CO)[C@H](O)[C@H](O)[C@H]2O)[C@@H](O[C@@H]2OC[C@@H](O)[C@H](O)[C@H]2O)[C@@H]1O`, which Activity (Mus musculus [1]) is on record?
A: Active

Q: And the Activity (Mus musculus [2])?
A: Active

Q: What about the Activity (Mus musculus [3]) of the same compound?
A: Active

Q: And the Activity (Mus musculus [4])?
A: Active

Q: And the Activity (Mus musculus [5])?
A: Active

Q: What about the Activity (Mus musculus [6]) of the same compound?
A: Active

Q: What about the Activity [7] of the same compound?
A: Non-Toxic

Q: For `CCCCCCCCCCCCNC(=O)[C@H]1O[C@@H](O[C@H]2CC[C@]3(C)[C@H]4CC=C5[C@@H]6CC(C)(C)CC[C@]6(C(=O)O[C@@H]6O[C@H](C)[C@H](O)[C@H](O)[C@H]6O[C@@H]6O[C@@H](C)[C@H](O[C@@H]7OC[C@@H](O)[C@H](O[C@@H]8OC[C@](O)(CO)[C@H]8O)[C@H]7O)[C@@H](O)[C@H]6O)[C@H](O)C[C@@]5(C)[C@]4(C)CC[C@H]3[C@]2(C)C=O)[C@H](O[C@@H]2O[C@H](CO)[C@H](O)[C@H](O)[C@H]2O)[C@@H](O[C@@H]2OC[C@@H](O)[C@H](O)[C@H]2O)[C@@H]1O`, which Activity (Mus musculus [4]) is on record?
A: inactive

Q: What about the Activity (Mus musculus [6]) of the same compound?
A: inactive

Q: And the Activity (Mus musculus [8])?
A: inactive

Q: And the Activity [9]?
A: Non-Toxic
